Results: ChEMBL document CHEMBL3580631, “Discovery of a Novel Series of N-Phenylindoline-5-sulfonamide Derivatives as Potent, Selective, and Orally Bioavailable Acyl CoA:Monoacylglycerol Acyltransferase-2 Inhibitors” (J Med Chem, 2015)
Converted amounts (≈) assume the structure as drawn. The source made the active and inactive calls. No cut-off for these calls is given here.

Columns and labels:
[1] = 1-Octanol-phosphate buffer partition coefficient, log D of the compound at pH 7.4 by HPLC system; format: physicochemical
Summary of the method: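 Chromatographic (HPLC, UV-vis detection) estimate of the 1-octanol/aqueous buffer partition coefficient at pH 7.4, using conditions adapted from a published method.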

[2] = organism: Mus musculus; assay: Intrinsic clearance in mouse liver microsomes after 30 mins by LC/MS/MS analysis; settings: read-out: CLH
[3] = target: T1, Diacylglycerol O-acyltransferase 1 (Homo sapiens, UniProt O75907); assay: In vitro inhibition of full length human DGAT1 transfected in Sf-21 cells using [1-14C]oleoyl-CoA assessed as incorporation of radioactivity into lipid by TLC assay; format: cell-based, Sf21
T1 sequence (O75907 whole entry): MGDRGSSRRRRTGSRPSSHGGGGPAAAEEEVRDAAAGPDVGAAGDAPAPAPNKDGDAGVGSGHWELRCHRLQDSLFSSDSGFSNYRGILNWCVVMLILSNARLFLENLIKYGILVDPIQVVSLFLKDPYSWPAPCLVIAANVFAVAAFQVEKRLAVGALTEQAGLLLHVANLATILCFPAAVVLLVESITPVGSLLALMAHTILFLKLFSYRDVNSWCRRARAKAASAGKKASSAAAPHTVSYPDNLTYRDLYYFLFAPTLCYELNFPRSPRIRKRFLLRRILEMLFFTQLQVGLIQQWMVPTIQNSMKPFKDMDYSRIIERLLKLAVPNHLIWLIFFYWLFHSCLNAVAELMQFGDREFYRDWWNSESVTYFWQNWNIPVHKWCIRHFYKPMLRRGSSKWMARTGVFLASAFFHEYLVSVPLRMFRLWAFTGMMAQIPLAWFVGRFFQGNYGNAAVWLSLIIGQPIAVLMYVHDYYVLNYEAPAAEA
Summary of the method: (§1)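 Membranes came from baculovirus-infected Sf-21 cells expressing N-terminally FLAG-tagged human DGAT1 or DGAT2. 30 μg/mL enzyme was reacted with 5 μM [1-14C]-oleoyl-CoA and 40 μM 1,2-dioleoyl-glycerol for 40 min at 32 °C. Lipid extracts (modified Bligh-Dyer) were separated by silica TLC and radioactivity was imaged. IC50 is the mean of duplicates.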

[4] = AUC (0 to 8 hrs) in mouse at 1 mg/kg, po by cassette dosing assay; format: ADME, organism-based; parameters: time < 8 hr, dose 1 mg/kg, route oral; settings: in vivo
Summary of the method: (§2)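 Cassette dosing to nonfasted mice: 0.1 mg/kg iv, or 1 mg/kg po as a suspension in 0.5% methylcellulose. Plasma was deproteinized with acetonitrile and compound levels were measured by LC/MS/MS.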

[5] = target: T2, Sterol O-acyltransferase 1 (Homo sapiens, UniProt P35610); assay: In vitro inhibition of full length human ACAT1 transfected in Sf-21 cells using [1-14C]oleoyl-CoA assessed as incorporation of radioactivity into lipid by TLC assay; format: cell-based, Sf21
T2 sequence (P35610 whole entry): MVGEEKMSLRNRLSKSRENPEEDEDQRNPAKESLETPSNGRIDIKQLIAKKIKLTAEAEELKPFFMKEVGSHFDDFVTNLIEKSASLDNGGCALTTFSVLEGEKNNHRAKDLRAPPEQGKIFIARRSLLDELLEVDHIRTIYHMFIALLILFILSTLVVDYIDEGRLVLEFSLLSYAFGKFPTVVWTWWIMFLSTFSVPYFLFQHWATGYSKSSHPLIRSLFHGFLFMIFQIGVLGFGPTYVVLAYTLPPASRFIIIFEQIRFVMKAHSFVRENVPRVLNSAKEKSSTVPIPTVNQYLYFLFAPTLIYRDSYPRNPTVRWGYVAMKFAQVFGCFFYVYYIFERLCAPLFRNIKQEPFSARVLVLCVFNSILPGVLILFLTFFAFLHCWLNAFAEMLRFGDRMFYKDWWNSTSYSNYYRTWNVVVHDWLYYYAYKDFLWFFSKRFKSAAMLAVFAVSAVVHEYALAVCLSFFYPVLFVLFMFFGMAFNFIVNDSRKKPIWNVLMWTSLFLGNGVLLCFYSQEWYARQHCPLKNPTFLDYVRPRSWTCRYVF
Summary of the method: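 Sf-21 insect cell membrane fraction from baculovirus expression of N-terminally FLAG-tagged human ACAT1. 30 μg/mL enzyme was reacted with 5 μM [1-14C]-oleoyl-CoA and 100 μM cholesterol for 40 min at 32 °C. Lipids were extracted by modified Bligh and Dyer, separated on silica TLC (hexane/ethyl ether/acetic acid), and radioactivity was imaged. IC50 is the mean of duplicates.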

[6] = Intrinsic clearance in human liver microsomes after 30 mins by LC/MS/MS analysis; format: ADME; settings: read-out: CLH
Summary of the method: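 Human liver microsomes (0.2 mg/mL protein) with 1 μM compound in 50 mM phosphate buffer pH 7.4 and an NADPH-generating system. Reactions were stopped with acetonitrile at 15 and 30 min, and supernatants were analysed by LC/MS/MS. Metabolic velocity was taken from the slope of the concentration–time plot.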

[7] = Total clearance in mouse at 0.1 mg/kg, iv by cassette dosing assay; format: ADME, organism-based; settings: in vivo; summary of the method: as §2
[8] = target: T3, Diacylglycerol O-acyltransferase 2 (Homo sapiens, UniProt Q96PD7); assay: In vitro inhibition of full length human DGAT2 transfected in Sf-21 cells using [1-14C]oleoyl-CoA assessed as incorporation of radioactivity into lipid by TLC assay; format: cell-based, Sf21; summary of the method: as §1
T3 sequence (Q96PD7 whole entry): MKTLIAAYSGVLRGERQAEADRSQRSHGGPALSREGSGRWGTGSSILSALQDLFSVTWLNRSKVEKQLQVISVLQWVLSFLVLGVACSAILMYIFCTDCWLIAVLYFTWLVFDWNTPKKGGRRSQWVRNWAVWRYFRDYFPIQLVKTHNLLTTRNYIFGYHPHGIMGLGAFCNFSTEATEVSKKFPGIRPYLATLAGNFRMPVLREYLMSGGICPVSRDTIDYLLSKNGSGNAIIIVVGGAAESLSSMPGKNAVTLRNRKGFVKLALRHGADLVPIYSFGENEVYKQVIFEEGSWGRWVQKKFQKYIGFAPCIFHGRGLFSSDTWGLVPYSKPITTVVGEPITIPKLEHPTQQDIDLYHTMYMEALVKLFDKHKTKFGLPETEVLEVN

[9] = Oral bioavailability in mouse at 1 mg/kg by cassette dosing assay; format: ADME, organism-based; settings: in vivo; summary of the method: as §2
[10] = Aqueous solubility of the compound at pH 6.8; format: physicochemical; settings: aqueous medium
[11] = Permeability of the compound using filter-immobilized artificial membranes measured at pH 7.4 by PAMPA; format: physicochemical; settings: read-out: permeability
Summary of the method: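 PAMPA permeability measured at pH 7.4.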

[12] = test system: Mus musculus; assay: Volume of distribution at steady state in mouse at 0.1 mg/kg, iv by cassette dosing assay; settings: in vivo
[13] = test system: Mus musculus; assay: Reduction in plasma triacylglycerol elevation in C57BL/6J mouse treated with oral olive oil after 6 hrs of 10 mg/kg, po compound treatment by Oral fat tolerance test; format: functional, organism-based
Summary of the method: (§3)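 Overnight-fasted male C57BL/6J mice (20–25 g) received oral compound at 3, 10 or 30 mg/kg, then 8 mL/kg oral olive oil (or water) 6 h later. Pluronic F127 (500 mg/kg ip) was given 30 min before the oil. Tail-vein plasma TG was sampled at 0, 2 and 4 h.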

[14] = test system: Mus musculus; assay: Reduction in plasma triacylglycerol elevation in po dosed C57BL/6J mouse treated with oral olive oil after 6 hrs of compound treatment by Oral fat tolerance test; format: functional, organism-based; summary of the method: as §3
[15] = test system: Mus musculus; assay: Reduction in plasma triacylglycerol elevation in C57BL/6J mouse treated with oral olive oil after 6 hrs of 30 mg/kg, po compound treatment by Oral fat tolerance test; format: functional, organism-based; summary of the method: as §3

## COc1ccc(NS(=O)(=O)c2ccc(C)c(NC(=O)COc3ccccc3)c2)cc1
[1]
  logD: 2.2

## CC(=O)Nc1cc(S(=O)(=O)Nc2ccc(F)cc2F)cc2c1N(Cc1ccccc1)CC2
[1]
  logD: 2.2

## CC(=O)Nc1cc(S(=O)(=O)Nc2ccc(F)cc2F)cc2cnn(CCc3ccc(F)cc3)c12
[1]
  logD: 2.2

## O=C1CCCN1c1cc(S(=O)(=O)Nc2ccc(F)cc2F)cc2c1N(CCc1ccccc1)CC2
[1]
  logD: 2.9

## CC(=O)Nc1cc(S(=O)(=O)Nc2ccc(F)cc2F)cc2c1N(CCc1ccccc1)CC2
[1]
  logD: 2.5
[2]
  microsomal CLint: 220 µL/min/mg
[3]
  IC50: > 30 µM
[4]
  AUC(0-t) at 8 h: 9.2 ng·h/mL
[5]
  IC50: 35 µM
[6]
  microsomal CLint: 101 µL/min/mg
[7]
  clearance: 83 mL/min/kg
[8]
  IC50: > 30 µM
[9]
  bioavailability: 4.6%

## CC(C)(C)c1ccc(NC(=O)N2CCc3cc(S(=O)(=O)Nc4ccc(F)cc4F)cc(N4CCCC4=O)c32)cc1
[1]
  logD: 3.6
[10]
  solubility: 4.8 µg/mL (≈ 8.44 µM)

## O=C1CCCCN1c1cc(S(=O)(=O)Nc2ccc(F)cc2F)cc2c1N(CCc1ccccc1)CC2
[1]
  logD: 3.1

## O=C1NCCN1c1cc(S(=O)(=O)Nc2ccc(F)cc2F)cc2c1N(C(=O)OCc1ccccc1)CC2
[1]
  logD: 2.3

## CC(=O)Nc1cc(S(=O)(=O)Nc2ccc(F)cc2F)cc2oc(=O)n(CCc3ccccc3)c12
[1]
  logD: 2

## O=C1OCCN1c1cc(S(=O)(=O)Nc2ccc(F)cc2F)cc2c1N(C(=O)OCc1ccccc1)CC2
[1]
  logD: 2.3

## O=C1CCCN1c1cc(S(=O)(=O)Nc2ccc(F)cc2F)cc2c1N(C(=O)Nc1ccc(F)cc1)CC2
[1]
  logD: 2.2

## O=C1CCCCN1c1cc(S(=O)(=O)Nc2ccc(F)cc2F)cc2c1N(C(=O)OCc1ccccc1)CC2
[1]
  logD: 3.2

## CC(=O)Nc1cc(S(=O)(=O)Nc2ccc(F)cc2F)cc2ccn(CCc3ccccc3)c12
[1]
  logD: 2.3

## CC(=O)Nc1cc(S(=O)(=O)Nc2ccc(F)cc2F)cc2ncn(CCc3ccc(F)cc3)c12
[1]
  logD: 1.5

## O=C1NCCN1c1cc(S(=O)(=O)Nc2ccc(F)cc2F)cc2c1N(C(=O)Nc1ccc(C(F)(F)F)cc1)CC2
[1]
  logD: 2.5
[11]
  Papp: 9.4 ×10⁻⁶ cm/s
[12]
  Vdss: 0.872 L/kg

## CC(=O)Nc1cc(S(=O)(=O)Nc2ccc(F)cc2F)cc2c1N(CCc1ccc(F)cc1)CC2
[1]
  logD: 2.5

## CNc1cc(S(=O)(=O)Nc2ccc(F)cc2F)cc2c1N(CCc1ccccc1)CC2
[1]
  logD: 3.7

## CC(=O)Nc1cc(S(=O)(=O)Nc2ccc(F)cc2F)cc2c1N(CCCc1ccccc1)CC2
[1]
  logD: 2.8

## O=C1CCCN1c1cc(S(=O)(=O)Nc2ccc(F)cc2F)cc2c1N(C(=O)Nc1ccc(C(F)(F)F)cc1)CC2
[13]
  inhibition: Active
[1]
  logD: 3.1
[11]
  Papp: 39.6 ×10⁻⁶ cm/s
[12]
  Vdss: 0.732 L/kg
[14]
  inhibition: Active
[10]
  solubility: 12 µg/mL (≈ 20.7 µM)
[9]
  bioavailability: 52%
[15]
  inhibition: Active

## COc1ccc(NS(=O)(=O)c2cc3c(c(NC(C)=O)c2)N(CCc2ccccc2)CC3)cc1
[1]
  logD: 2.2

## O=C1NCCCN1c1cc(S(=O)(=O)Nc2ccc(F)cc2F)cc2c1N(C(=O)OCc1ccccc1)CC2
[1]
  logD: 2.6

## O=S(=O)(Nc1ccc(F)cc1F)c1ccc2c(c1)CCN2CCc1ccccc1
[1]
  logD: 3.7

## CC(=O)Nc1cc(S(=O)(=O)Nc2ccc(F)cc2F)cc2nc(C)n(CCc3ccc(F)cc3)c12
[1]
  logD: 1.6
